The text below walks through data of publication PMC5298935 (The FEBS journal, 2016).

Molecules are shown by their SMILES. Where two headings read alike, the source gives them in different places. Square brackets hold non-standard residues; d marks the D form. Peptide text beside a SMILES is read from it. pS = N[C@@H](COP(=O)(O)O)C(=O)O

Experiment [1] concerns the target Pin1-FL (with 6X-His tag) (Homo sapiens, UniProt Q13526). Nature of the experiment: Biolayer interferometry. Type of experiment: binding. The method in brief:
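Ni-NTA biosensors loaded with 10 μg/mL His-tagged full-length Pin1 for 600 s, quenched 300 s with buffer plus 10 mM imidazole and 25 μg/mL biotin. Association with singly or dually phosphorylated peptide at 80–1.25 μM for 600 s, then 600 s dissociation in buffer. Buffer: 10 mM HEPES, 20 mM NaCl, 0.1 mM TCEP, pH 7.4; 25°C. Pin1-free sensors served as nonspecific-binding reference.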

Experiment [2] deals with T1, Pin1-FL (Homo sapiens, UniProt Q13526). Format: binding. The following applies: B = C-terminal site. The procedure, abridged: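 Full-length Pin1 underwent reverse titration with dually phosphorylated peptides; HSQC perturbations in N and H dimensions were fit separately (fmincon). The multistate model added two bivalent states, each with its own Keq. Non-bivalent KD and bound shifts were fixed from single-site titrations. Residues needed distinct bound shifts per motif. Reduced chi-square used σH 0.00407 and σN 0.0205 ppm.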

Experiment [3] has as its target T1, Pin1-FL. The experiment in a line: Simulation of Pin1-FL binding at low micromolar concentrations.

T1 sequence (Q13526 whole entry): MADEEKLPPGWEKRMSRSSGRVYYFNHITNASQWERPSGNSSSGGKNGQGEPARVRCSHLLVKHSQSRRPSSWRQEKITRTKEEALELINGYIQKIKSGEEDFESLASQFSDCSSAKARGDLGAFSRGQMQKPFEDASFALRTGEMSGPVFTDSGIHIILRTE
Chain of Pin1-FL (with 6X-His tag) (Q13526 whole entry): as above

As to `CC(C)C[C@H](NC(=O)[C@H](Cc1ccccc1)NC(=O)[C@@H](NC(=O)[C@@H](N)CO)[C@@H](C)O)C(=O)N[C@@H](COP(=O)(O)O)C(=O)N1CCC[C@H]1C(=O)N[C@@H](C)C(=O)N[C@@H](Cc1ccccc1)C(=O)N1CCC[C@H]1C(=O)NCC(=O)O` [p144] (H-STFL[pS]PAFPG-OH), the “Pin1 binding detected by biolayer interferometry” value in experiment [1] (peptide 1.25-80 μM, BLI buffer pH 7.4, 25°C) was “not measurable”.

Regarding `CC(=O)N[C@@H](CCC(=O)O)C(=O)N[C@@H](C)C(=O)N[C@@H](CCC(=O)O)C(=O)N[C@@H](C)C(=O)N[C@@H](Cc1c[nH]c2ccccc12)C(=O)N[C@@H](COP(=O)(O)O)C(=O)N1CCC[C@H]1C(=O)N[C@@H](CCCNC(=N)N)C(=O)N[C@@H](CCCCN)C(=O)N[C@@H](CC(C)C)C(=O)N1CCC[C@H]1C(=O)N[C@@H](CO)C(=O)N[C@@H](CO)C(=O)N[C@@H](C)C(=O)N[C@@H](CO)C(=O)N[C@H](C(=O)N[C@@H](Cc1ccccc1)C(=O)N[C@@H](CC(C)C)C(=O)N[C@@H](COP(=O)(O)O)C(=O)N1CCC[C@H]1C(=O)N[C@@H](C)C(=O)N[C@@H](Cc1ccccc1)C(=O)N1CCC[C@H]1C(=O)NCC(N)=O)[C@@H](C)O` [p131/p144] (Ac-EAEAW[pS]PRKLPSSASTFL[pS]PAFPG-NH2), the “KeqB:WW (Fitted Keq^A:WW, Keq^B:WW and Δδbound for bivalent states)” value in experiment [2] (nitrogen dimension) worked out at 0.02; in experiment [2] (proton dimension), 0.43. In addition, the “ΔGequiv (change in Gibbs free energy)” value in experiment [3] (corresponds to the equivalent bimolecular KD at 20 μM peptide) is reported as -7.49 kcal/mol. Besides, the “total fraction of bound Pin1” value in experiment [3] (simulated, 20 μM peptide, total Pin1 ~0.5 μM, sum of all bound Pin1 species divided by total Pin1) was 0.85. Moreover, the Kd (usually the equilibrium constant for the complex coming apart) in experiment [1] turned out to be 1 µM.
